Assay outcomes deposited in PubChem by several laboratories.
In the library only some 4% were active in any assay of this set; here they are far more common.
Yeast lifespan up: yeast lifespan extension. S. cerevisiae growth with nicotinamide, OD615; deaD strain in restrictive glucose medium. inhibition of the nicotinamide effect, % at 10 µM. 130,000 tested, 0.68% active;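 active = inhibition above a set limit, placed 3 SD over the median of all compounds, cut at about 26% in these data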;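 also: 0% = nicotinamide-treated wells and 100% = cells grown without nicotinamide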
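Assay system: DeaD-strain S. cerevisiae. Medium: CSMM-D glucose medium, restrictive. Reagent: nicotinamide, 1.5 mM, co-present with compound. Compound: 10 µM single point, 0.25% DMSO. Schedule: culture preincubation 4 h, compound exposure 48 h, both 30 °C. Detection: absorbance at 615 nm.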
RAM network inh: yeast RAM network inhibition | S. cerevisiae dse1pr::URA3 reporter, 5-FOA growth OD615, 2 d; analog-sensitive cbk1-as2 kinase mutant strain | inhibition, % at 50 µM | 190,000 tested, 1.8% active | AID 868;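 active = inhibition above a set limit, 3 SD over mean compound inhibition, cut at about 8.4% in these data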;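 also: 0% = DMSO-only wells with no growth and 100% = 10 µM 1-NA-PP1 full growth; inhibition rescues growth on 5-FOA so higher OD means more RAM inhibition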
Mdm2 ligase inh: blocks human Mdm2 ubiquitin ligase activity; cell-based MDM2 ubiquitination luciferase reporter, 2 h; 0 = plate control, 100 = twice control, blank-subtracted; signal enhancement, % at 5 µM; 210,000 tested, 0.11% active; AID 1230;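 active = signal enhancement of 30% or more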;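 also: luminescence tracks abundance of the self-degrading MDM2-luciferase fusion protein; higher signal means inhibition of MDM2 E3 ligase activity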
Target sequence (Q00987 whole entry, looked up, the tested form may be a part): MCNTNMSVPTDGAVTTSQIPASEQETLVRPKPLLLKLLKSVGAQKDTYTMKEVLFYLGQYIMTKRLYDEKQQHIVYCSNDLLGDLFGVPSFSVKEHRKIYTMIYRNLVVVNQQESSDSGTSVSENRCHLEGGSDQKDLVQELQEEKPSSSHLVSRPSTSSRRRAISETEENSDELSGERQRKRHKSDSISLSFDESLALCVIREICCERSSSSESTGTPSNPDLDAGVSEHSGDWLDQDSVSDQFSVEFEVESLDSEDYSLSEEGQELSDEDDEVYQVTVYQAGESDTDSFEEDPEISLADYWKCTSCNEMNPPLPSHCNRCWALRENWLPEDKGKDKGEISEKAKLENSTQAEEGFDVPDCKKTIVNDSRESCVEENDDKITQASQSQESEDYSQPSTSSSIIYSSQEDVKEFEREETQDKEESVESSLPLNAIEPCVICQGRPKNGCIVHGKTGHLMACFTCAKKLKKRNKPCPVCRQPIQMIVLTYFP
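system = mammalian cells stably expressing self-ubiquitinating, self-degrading MDM2 E3–luciferase fusion | quantity = 2000 cells per well seeded | incubation = 4 h cell settling then 2 h compound exposure, 37 °C | signal = SteadyLite luminescence, 15 min reagent step | benchmarks = plate control and blank wells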
Insulin prom inh: TRM-6 insulin promoter activity inhibition; inhibition, % at 2 µM; TRM-6 cells, insulin promoter-eGFP reporter, imaging; reporter expression induced with tamoxifen; 130,000 tested, 0.9% active; AID 1273;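 active = inhibition above the mean plus 3 SD, with well images judged a real hit on visual review, cut at about 60% in these data, passing the limit was not always enough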
BB579 growth dn: chemicals that inhibit yeast BB579 growth in restrictive medium (lifespan-shortening candidates). S. cerevisiae BB579 growth, OD615, 48 h. inhibition, % at 10 µM. 140,000 tested, 0.51% active. AID 804;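 active = inhibition above a set limit, 3 SD over the mean compound inhibition, cut at about 44% in these data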
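Assay system – yeast BB579 (DeaD) · Dosing – single compound dose of 10 µM, 0.25% DMSO final · Detection – OD615 turbidity measurement · Buffer or medium – CSMM-D restrictive synthetic medium containing dextrose (glucose) · Benchmarks – positive control amphotericin B 10 µg/mL · Incubation – 48 h exposure, 30 °C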
Measles CPE: protection of cells from measles virus; Measles virus-infected cells, CPE protection, absorbance; protection (pct of control), % at 4 µM; 140,000 tested, 1.5% active; in the data active = protection mostly above about 24%, no sharp cut-off; inactive = mostly below about 26%
An asterisk follows results filed as active; · = no result shown.

SMILES | Yeast lifespan up | RAM network inh | Mdm2 ligase inh | Insulin prom inh | BB579 growth dn | Measles CPE
O=c1c2ccccc2nnn1Cc1ccc(Br)cc1 | · | 2.1 | -7.7 | 25.0 | · | ·
Cc1cc2nc(-c3ccc(SCC(=O)Nc4ccc(S(=O)(=O)NC5CC5)cc4)nc3)[nH]c2cc1C | 4.2 | 9.3* | -10.0 | 24.2 | -26.6 | 17.1
O=[N+]([O-])c1ccc(-c2nc(NCc3ccccc3)c3ccccc3n2)cc1 | -5.2 | 3.8 | -22.4 | · | -20.0 | 4.0
CCc1nc(-c2ccc(-c3ccc(OC)cc3)nc2OC)no1 | -9.7 | 1.6 | 1.4 | -7.9 | -20.7 | 11.6
Cc1cccc(-c2ncc(CN3CCCC(CO)(Cc4ccccc4C)C3)cn2)c1 (stereo not drawn) | · | -1.5 | -13.8 | · | · | ·
CC(C)NS(=O)(=O)c1ccc(OCC(=O)Nc2ccc(F)cc2F)cc1 | 48.7* | 2.2 | -15.3 | 26.7 | -39.6 | 1.2
CCCS(=O)(=O)N1CCN(C(=O)c2cccc(OC)c2)CC1 | -12.2 | 0.8 | -2.8 | · | -24.8 | 4.8
O=C(/C(=C/O)N=Nc1ccc(Cl)cc1)c1ccncc1 | 76.8* | 0.3 | -0.6 | -6.7 | -30.6 | 6.4
COc1cc2c(cc1NC(=O)CSc1nccn1C)oc1ccccc12 | -5.0 | 0.0 | -6.7 | -23.3 | -27.4 | 8.4
COCCn1c(=S)[nH]c2cc(C(=O)N3CCC(C(N)=O)(N4CCCCC4)CC3)ccc2c1=O | -6.0 | 1.1 | 13.2 | 50.0 | -35.3 | 11.1
C(=N\N1CCOCC1)/c1cccs1 | 4.6 | -0.3 | 9.0 | -58.6 | -48.7 | 11.6
CC(C)Cn1c(=O)c(C(=O)Nc2cnccn2)c(O)c2ccccc21 | 67.8* | 0.5 | -10.0 | · | -23.4 | 2.2
O=C(COc1ccc2ccccc2c1)Nc1cccc(C(=O)Nc2ccccc2C(=O)O)c1 | 63.7* | 4.6 | -12.2 | 0.0 | -35.1 | 14.7
O=C1C/C(=C/NCc2ccccc2)C(=O)N1 | -7.6 | 1.2 | -13.8 | 66.7 | -6.9 | 41.0*
OC1CCN(c2cc(-c3ccccc3)nc3cc(-c4ccc(F)cc4)nn23)CC1 | · | 9.6* | -19.1 | · | · | ·
O=C(Cn1cnc2c(nnn2Cc2ccc(Cl)cc2)c1=O)NCC1CCCO1 (stereo not drawn) | -9.9 | 0.6 | 10.7 | -243.8 | -16.8 | 47.9*
CCOC(=O)c1ccc2c(c1)n(CCO)c(C)[n+]2CC | 71.2* | 0.5 | -32.9 | -25.0 | 7.9 | 11.2
Cc1ccc(CC(=O)Nc2ccc(F)c([N+](=O)[O-])c2)cc1 | 2.0 | 2.9 | 3.5 | 3.7 | -34.6 | 34.5*
COc1ccc(N(CC(=O)N2CCc3ccccc32)S(=O)(=O)c2c(C)nn(C)c2C)cc1 | -6.3 | 8.9* | -4.6 | · | -11.9 | 1.1
Cc1ccc(-c2nc(NCc3ccco3)c3ccccc3n2)cc1 | -8.9 | -0.4 | -7.5 | 10.8 | -17.4 | 25.3
Cc1ccc(N(C(=O)Cn2nnc(-c3ccc(F)cc3)n2)C(CC(C)C)C(=O)NCC2CCCO2)cc1 (stereo not drawn) | -1.9 | 0.3 | -13.4 | -10.0 | -44.2 | 15.6
COC(=O)c1cscc1NC(C)=O | -9.5 | 3.9 | -9.6 | 75.0* | -44.4 | 2.3
Cc1ccc(CC(=O)Nc2ccc(F)c([N+](=O)[O-])c2)cc1C | · | 2.0 | -1.0 | 41.7 | · | ·
O=C(Nc1ccn(Cc2ccccc2F)n1)c1ccc(COc2cccc(Br)c2)cc1 | -0.5 | 10.8* | -16.8 | 0.0 | -22.4 | 12.0
O=C(O)c1cnc(-c2ccccc2)nc1Oc1ccc(Cl)cc1 | · | 2.7 | -13.6 | · | · | ·
SMILES | Yeast lifespan up | RAM network inh | Mdm2 ligase inh | Insulin prom inh | BB579 growth dn | Measles CPE
COc1ccc(CC(=O)NNC(=O)c2cccs2)cc1 | -0.6 | 0.6 | 4.1 | 3.5 | -23.4 | 16.7
Cc1ccc(C(=O)Nc2ccccc2Oc2ccccc2)cc1[N+](=O)[O-] | -9.2 | 10.7* | -15.7 | -16.2 | -90.6 | 6.3
O=C(NCCC(c1ccccc1)c1ccccc1)c1ccc(Br)o1 | -3.8 | 10.4* | 2.3 | 3.5 | -32.0 | 2.2
COc1ccc(-c2cc(C(F)(F)F)nc(SCC(=O)NCc3cnn(C)c3C)n2)cc1OC | 3.7 | -1.4 | 34.8* | -46.7 | -60.5 | 7.3
COc1cc(NC(=O)c2ccc(COCC(F)(F)F)cc2)cc(OC)c1OC | -17.1 | 1.3 | 9.1 | · | -19.7 | 30.0*
COc1ccc(NC(=O)Oc2cc(C)ccc2C(C)C)cc1 | · | · | -10.4 | · | · | ·
Cc1ccc(SCc2ccc(C(=O)Nc3cccc([N+](=O)[O-])c3)cc2)cc1 | -7.6 | 9.6* | -11.9 | 23.3 | -35.1 | 16.0
COC(=O)[C@@H](NC(=O)Nc1ccc(S(N)(=O)=O)cc1)C(C)C | 4.8 | 2.5 | -4.7 | -42.9 | -34.5 | 30.7*
Oc1ccc2ccccc2c1C=Nc1ccccc1-c1nc2ccccc2[nH]1 | 38.7* | -1.0 | 4.1 | 32.4 | -39.2 | 1.5
CCOC(=O)CSc1nc2cc(OC)ccc2cc1C#N | -15.1 | 5.3 | -7.2 | 93.8* | -31.1 | 2.1
C=C(C)C1Cc2c(C)nn(-c3cc(C)c4ccccc4n3)c2C1 (stereo not drawn) | · | · | · | -81.2 | · | ·
CC(C(=O)N(C1CC1)C1(C(=O)Nc2ccccc2)CCCC1)N1C(=O)c2ccccc2C1=O (stereo not drawn) | 3.5 | 1.1 | -16.8 | -56.2 | -73.6 | 26.1
Cc1ccc(C(=O)CSc2nsc(C)c2C#N)cc1 | -8.5 | 1.3 | -7.0 | 0.0 | -42.0 | 8.2
COCCCNC(=S)N1CCCN(c2nc3cc(C)c(C)cc3cc2C#N)CC1 | · | 4.1 | 8.0 | · | · | ·
O=[N+]([O-])c1ccc(-c2csc(N3CCc4ccccc4C3)n2)cc1 | -3.6 | 7.9 | -8.3 | -57.7 | 9.1 | 5.2
N#C/C(=C\c1c(N2CCOCC2)nc2ccccn2c1=O)S(=O)(=O)c1ccccc1 | -12.2 | 1.4 | -1.7 | 6.7 | -24.6 | 26.8*
Cc1ccc(S(=O)(=O)N(CC(=O)NC2CCCCCC2)c2ccccc2F)cc1 | -7.8 | 4.8 | -11.6 | -26.7 | -31.2 | 12.0
O=C(OC(C(=O)NCc1cccs1)c1ccccc1F)c1ccco1 (stereo not drawn) | · | 2.0 | · | 45.2 | -18.2 | 42.0*
COCCNC(=O)c1cc(S(=O)(=O)N2CCOCC2)ccc1SCc1cccc(OC)c1OC | · | 0.0 | -3.9 | · | · | ·
C=CCNC(=S)NNC(=O)COc1cccc(Cl)c1 | -9.7 | 0.7 | -3.8 | 0.0 | 0.0 | 3.2
COc1ccc(/C=C/C(=O)N(C)c2ccccc2C(=O)O)cc1 | · | -0.9 | -2.1 | 20.0 | · | ·
COc1ccc(CN(CC(=O)NC2CCCCC2)C(=O)CCCC(=O)Nc2ccccn2)cc1 | · | 1.2 | -0.6 | · | · | ·
COc1ccc(OCC(O)CNC(=O)Nc2cccc3ccccc23)cc1 (stereo not drawn) | · | · | 2.8 | · | · | ·
